# The source made the active and inactive calls. The rule behind the calls is not given here.
# Legend:
# Plasmodium falciparum [1] = assay: Antimalarial activity against chloroquine and pyrimethamine-resistant Plasmodium falciparum K1; assay type: functional, organism-based
# Summary of the method: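 P. falciparum cultured with test drug in human red blood cells for 3 days. Growth read out as hypoxanthine incorporation.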
# Plasmodium falciparum [2] = assay: Antimalarial activity against chloroquine, pyrimethamine, quinine-resistant Plasmodium falciparum V1S; assay type: functional; conditions: VS/1
# [3] = target: Voltage-dependent L-type calcium channel subunit alpha-1C (Homo sapiens, UniProt Q13936); assay: Inhibition of human Cav1.2 channel
# [4] = Cmax in NMRI mouse at 1 mg/kg, iv and 5 mg/kg, po by LC-MS/MS analysis; assay type: ADME, organism-based; conditions: in vivo
# [5] = target: T1, Inward rectifier potassium channel 2 (Homo sapiens, UniProt P63252); assay: Inhibition of human Kir2.1 channel
# T1 sequence (P63252 whole entry): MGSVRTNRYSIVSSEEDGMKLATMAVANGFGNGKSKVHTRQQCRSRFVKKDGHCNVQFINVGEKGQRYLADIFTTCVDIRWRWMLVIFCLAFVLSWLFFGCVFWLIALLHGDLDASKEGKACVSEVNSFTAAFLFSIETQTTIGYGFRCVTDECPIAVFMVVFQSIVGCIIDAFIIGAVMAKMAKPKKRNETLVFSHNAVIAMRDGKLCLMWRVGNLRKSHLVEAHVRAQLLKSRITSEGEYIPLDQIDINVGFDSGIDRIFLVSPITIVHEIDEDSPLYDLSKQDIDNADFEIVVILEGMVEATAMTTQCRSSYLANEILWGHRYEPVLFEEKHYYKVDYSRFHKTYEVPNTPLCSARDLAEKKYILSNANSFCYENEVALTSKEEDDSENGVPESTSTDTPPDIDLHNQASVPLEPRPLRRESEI
# [6] = Genotoxicity in micronucleus (unknown origin)
# [7] = target: Potassium voltage-gated channel subfamily A member 5 (Homo sapiens) (UniProt P22460); assay: Inhibition of human Kv1.5 channel
# Sequence of Potassium voltage-gated channel subfamily A member 5 (Homo sapiens) (P22460 whole entry): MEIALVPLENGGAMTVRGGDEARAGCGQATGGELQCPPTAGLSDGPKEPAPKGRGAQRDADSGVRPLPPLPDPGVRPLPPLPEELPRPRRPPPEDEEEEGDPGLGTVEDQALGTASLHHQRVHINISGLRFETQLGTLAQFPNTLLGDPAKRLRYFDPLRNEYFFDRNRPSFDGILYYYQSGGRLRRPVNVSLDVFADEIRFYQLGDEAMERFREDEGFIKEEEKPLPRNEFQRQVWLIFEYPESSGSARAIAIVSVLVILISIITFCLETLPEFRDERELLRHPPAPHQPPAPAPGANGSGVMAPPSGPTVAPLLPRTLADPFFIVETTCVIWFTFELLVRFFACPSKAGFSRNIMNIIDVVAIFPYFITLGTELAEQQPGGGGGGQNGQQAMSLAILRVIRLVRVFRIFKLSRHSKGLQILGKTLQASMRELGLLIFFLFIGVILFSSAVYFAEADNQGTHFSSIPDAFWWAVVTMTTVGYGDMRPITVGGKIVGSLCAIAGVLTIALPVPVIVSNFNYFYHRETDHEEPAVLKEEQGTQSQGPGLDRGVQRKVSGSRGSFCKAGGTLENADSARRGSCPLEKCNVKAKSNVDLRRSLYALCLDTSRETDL
# Cytochrome P450 2C8 = target: T2, Cytochrome P450 2C8 (Homo sapiens, UniProt P10632); assay: Inhibition of human recombinant CYP2C8 expressed in baculovirus-infected insect cells preincubated for 15 mins followed by substrate addition measured after 30 mins by luminescence assay; assay type: ADME; conditions: recombinant enzyme, 0.5 h
# T2 sequence (P10632 whole entry): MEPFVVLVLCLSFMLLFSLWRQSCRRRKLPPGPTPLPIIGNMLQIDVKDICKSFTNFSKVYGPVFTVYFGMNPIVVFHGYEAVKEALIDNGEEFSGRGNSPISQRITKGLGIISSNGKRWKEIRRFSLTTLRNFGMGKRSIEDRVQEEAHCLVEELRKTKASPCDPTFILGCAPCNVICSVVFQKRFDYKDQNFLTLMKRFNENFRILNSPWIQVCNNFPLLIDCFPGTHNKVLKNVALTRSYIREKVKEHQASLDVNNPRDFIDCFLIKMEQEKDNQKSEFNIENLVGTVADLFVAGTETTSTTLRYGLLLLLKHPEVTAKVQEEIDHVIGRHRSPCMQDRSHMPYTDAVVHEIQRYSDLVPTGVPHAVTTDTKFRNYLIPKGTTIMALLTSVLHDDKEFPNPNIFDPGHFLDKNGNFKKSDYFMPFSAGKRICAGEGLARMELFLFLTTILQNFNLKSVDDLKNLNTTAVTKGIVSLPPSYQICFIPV
# Cytochrome P450 2C9 = Cytochrome P450 2C9 (Homo sapiens, UniProt P11712); assay: Inhibition of human recombinant CYP2C9 expressed in baculovirus-infected insect cells preincubated for 15 mins followed by substrate addition measured after 30 mins by luminescence assay; assay type: ADME; conditions: recombinant enzyme, 0.5 h
# Sequence of Cytochrome P450 2C9 (P11712 whole entry): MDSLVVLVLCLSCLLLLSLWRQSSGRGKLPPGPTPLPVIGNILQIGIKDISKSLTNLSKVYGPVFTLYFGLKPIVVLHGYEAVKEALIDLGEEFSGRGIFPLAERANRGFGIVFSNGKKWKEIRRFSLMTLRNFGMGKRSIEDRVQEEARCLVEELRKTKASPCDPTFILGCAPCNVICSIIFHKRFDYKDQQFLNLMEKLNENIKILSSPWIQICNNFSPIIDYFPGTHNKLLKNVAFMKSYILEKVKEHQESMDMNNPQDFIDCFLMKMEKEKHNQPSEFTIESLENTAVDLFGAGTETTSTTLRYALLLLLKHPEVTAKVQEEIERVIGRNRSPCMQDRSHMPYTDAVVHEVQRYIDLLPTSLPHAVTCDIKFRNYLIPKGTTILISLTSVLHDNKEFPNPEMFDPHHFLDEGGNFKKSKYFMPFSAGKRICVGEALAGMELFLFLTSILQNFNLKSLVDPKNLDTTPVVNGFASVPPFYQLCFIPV
# Plasmodium berghei [8] = assay: Antimalarial activity against Plasmodium berghei ANKA expressing GFP infected in NMRI mouse assessed as effect on mouse survival at 10 mg/kg/day, po qd for 4 days measured at 24 hrs after last dose; assay type: functional, organism-based
# Summary of the method: (§1)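 P. berghei-infected mice dosed orally once daily on days 0–3, first dose 4 h postinfection, at 3, 10, 30 and 100 mg/kg/day. Red blood cell parasitemia and plasma exposure measured on day 4, 24 h after last dose; ED50 derived from dose-response; survival then monitored for 26 further days as mean survival days.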
# [9] = target: Sodium channel protein type 5 subunit alpha (Homo sapiens, UniProt Q14524); assay: Inhibition of human Nav1.5 channel
# Sequence of Sodium channel protein type 5 subunit alpha (Q14524 whole entry): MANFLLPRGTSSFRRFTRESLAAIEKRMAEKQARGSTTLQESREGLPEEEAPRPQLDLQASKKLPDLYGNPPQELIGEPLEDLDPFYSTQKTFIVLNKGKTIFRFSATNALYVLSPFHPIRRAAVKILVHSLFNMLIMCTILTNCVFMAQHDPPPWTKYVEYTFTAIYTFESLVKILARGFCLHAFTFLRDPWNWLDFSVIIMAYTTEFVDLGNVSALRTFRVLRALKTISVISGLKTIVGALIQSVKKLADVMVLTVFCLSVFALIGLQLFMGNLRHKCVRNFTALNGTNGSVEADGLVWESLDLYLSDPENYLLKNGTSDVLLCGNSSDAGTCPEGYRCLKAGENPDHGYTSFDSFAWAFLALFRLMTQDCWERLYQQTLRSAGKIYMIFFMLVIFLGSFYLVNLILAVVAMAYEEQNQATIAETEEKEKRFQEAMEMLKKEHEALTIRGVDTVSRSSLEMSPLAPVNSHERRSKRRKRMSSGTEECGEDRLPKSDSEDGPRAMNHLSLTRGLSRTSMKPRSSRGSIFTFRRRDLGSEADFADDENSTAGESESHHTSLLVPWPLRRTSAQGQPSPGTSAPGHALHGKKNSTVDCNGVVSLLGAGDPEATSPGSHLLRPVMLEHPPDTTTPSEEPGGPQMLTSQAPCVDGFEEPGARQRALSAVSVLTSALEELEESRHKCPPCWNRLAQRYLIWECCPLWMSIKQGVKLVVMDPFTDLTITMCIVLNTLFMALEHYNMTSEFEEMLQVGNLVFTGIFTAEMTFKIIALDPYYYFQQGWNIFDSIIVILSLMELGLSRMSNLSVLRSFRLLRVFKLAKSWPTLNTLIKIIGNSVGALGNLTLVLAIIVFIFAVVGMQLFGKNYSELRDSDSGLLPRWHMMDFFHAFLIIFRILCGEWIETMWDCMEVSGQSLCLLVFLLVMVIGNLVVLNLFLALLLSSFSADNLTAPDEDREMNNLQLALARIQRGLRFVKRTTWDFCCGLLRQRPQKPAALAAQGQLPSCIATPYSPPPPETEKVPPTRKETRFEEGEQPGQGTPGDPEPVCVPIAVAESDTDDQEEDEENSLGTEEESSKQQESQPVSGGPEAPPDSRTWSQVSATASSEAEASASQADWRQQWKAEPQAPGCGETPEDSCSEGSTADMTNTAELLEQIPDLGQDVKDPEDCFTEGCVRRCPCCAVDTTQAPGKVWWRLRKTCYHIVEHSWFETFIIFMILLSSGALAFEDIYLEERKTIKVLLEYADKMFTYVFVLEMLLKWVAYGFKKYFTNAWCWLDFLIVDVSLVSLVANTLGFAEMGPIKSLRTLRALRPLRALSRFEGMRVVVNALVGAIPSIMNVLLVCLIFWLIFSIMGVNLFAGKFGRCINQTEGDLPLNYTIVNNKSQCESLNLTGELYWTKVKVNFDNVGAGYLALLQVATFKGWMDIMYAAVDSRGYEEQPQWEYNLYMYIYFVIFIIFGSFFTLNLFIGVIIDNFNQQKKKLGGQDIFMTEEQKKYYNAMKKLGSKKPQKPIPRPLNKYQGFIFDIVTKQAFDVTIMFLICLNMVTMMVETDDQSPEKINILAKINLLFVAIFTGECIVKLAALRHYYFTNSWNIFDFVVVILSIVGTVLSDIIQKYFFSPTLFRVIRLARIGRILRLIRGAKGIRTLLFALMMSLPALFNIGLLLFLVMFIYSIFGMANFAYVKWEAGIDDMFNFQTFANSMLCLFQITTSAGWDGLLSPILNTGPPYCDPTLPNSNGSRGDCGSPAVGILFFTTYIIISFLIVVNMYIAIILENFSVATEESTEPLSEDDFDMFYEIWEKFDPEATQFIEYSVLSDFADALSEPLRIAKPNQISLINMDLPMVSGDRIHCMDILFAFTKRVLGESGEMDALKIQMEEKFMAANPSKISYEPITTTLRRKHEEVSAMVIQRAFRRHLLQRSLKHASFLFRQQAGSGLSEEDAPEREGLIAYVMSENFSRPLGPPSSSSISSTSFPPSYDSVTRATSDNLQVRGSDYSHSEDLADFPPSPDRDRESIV
# Cytochrome P450 3A4 = Cytochrome P450 3A4 (Homo sapiens, UniProt P08684); assay: Inhibition of human recombinant CYP3A4 expressed in baculovirus-infected insect cells preincubated for 15 mins followed by substrate addition measured after 30 mins by luminescence assay; assay type: ADME; conditions: recombinant enzyme, 0.5 h
# Sequence of Cytochrome P450 3A4 (P08684 whole entry): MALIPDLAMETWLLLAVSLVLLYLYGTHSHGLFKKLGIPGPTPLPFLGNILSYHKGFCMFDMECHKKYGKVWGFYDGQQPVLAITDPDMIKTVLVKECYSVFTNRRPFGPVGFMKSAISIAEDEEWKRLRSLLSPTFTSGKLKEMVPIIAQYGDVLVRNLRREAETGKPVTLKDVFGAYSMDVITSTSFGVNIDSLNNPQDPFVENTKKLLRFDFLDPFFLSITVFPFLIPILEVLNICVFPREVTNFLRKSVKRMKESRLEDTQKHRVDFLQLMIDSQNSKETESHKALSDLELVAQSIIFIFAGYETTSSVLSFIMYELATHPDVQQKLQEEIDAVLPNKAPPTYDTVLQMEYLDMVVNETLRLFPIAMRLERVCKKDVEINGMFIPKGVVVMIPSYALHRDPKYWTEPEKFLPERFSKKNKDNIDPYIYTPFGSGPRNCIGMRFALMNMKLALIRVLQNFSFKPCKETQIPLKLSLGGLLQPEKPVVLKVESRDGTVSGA
# Plasmodium berghei [10] = assay: Antimalarial activity against Plasmodium berghei ANKA expressing GFP infected in NMRI mouse assessed as reduction in parasitemia at 100 mg/kg/day, po qd for 4 days measured at 24 hrs after last dose relative to control; assay type: functional; set-up: scale not given: the % may be the effect or the level left; summary of the method: as §1
# Plasmodium falciparum [11] = assay: Antimalarial activity against drug-sensitive Plasmodium falciparum NF54; assay type: functional, organism-based
# Cytochrome P450 1A2 = target: T3, Cytochrome P450 1A2 (Homo sapiens, UniProt P05177); assay: Inhibition of human recombinant CYP1A2 expressed in baculovirus-infected insect cells preincubated for 15 mins followed by substrate addition measured after 30 mins by luminescence assay; assay type: ADME; conditions: recombinant enzyme, 0.5 h
# T3 sequence (P05177 whole entry): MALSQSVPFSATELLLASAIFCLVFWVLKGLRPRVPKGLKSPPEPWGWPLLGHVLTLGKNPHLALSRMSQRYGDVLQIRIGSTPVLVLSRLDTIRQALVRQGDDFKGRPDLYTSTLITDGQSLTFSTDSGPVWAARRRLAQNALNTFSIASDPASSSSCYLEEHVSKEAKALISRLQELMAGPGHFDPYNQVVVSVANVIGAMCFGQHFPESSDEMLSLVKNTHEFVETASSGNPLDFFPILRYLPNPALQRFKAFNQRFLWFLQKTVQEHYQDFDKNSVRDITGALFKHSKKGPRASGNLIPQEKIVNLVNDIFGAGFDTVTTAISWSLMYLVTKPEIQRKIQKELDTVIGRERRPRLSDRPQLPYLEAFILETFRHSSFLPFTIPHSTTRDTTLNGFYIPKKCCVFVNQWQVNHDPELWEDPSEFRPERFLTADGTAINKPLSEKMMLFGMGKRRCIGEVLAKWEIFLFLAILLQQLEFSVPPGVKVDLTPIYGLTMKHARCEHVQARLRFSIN
compound,measurement,setting,value
OC(CNC1CCCCC1)Cn1c2ccc(Br)cc2c2cc(Br)ccc21 (racemic),Activity,Plasmodium falciparum [1],Active
same,Activity,Plasmodium falciparum [2],Active
same,inhibition (INH),[3],Not Active
same,Cmax,[4],158 ng/mL
same,inhibition (INH),[5],Not Active
same,Activity,[6],Non-toxic
same,inhibition,[7],inactive
same,inhibition (INH),Cytochrome P450 2C8,Active
same,inhibition (INH),Cytochrome P450 2C9,Active
same,Activity,Plasmodium berghei [8],inactive
same,inhibition (INH),[9],Not Active
same,inhibition (INH),Cytochrome P450 3A4,Active
same,Activity,Plasmodium berghei [10],99.97%
same,Activity,Plasmodium falciparum [11],Active
same,inhibition (INH),Cytochrome P450 1A2,Active

# Reference: ChEMBL document CHEMBL3098117, “Identification and optimization of an aminoalcohol-carbazole series with antimalarial properties” (ACS Med Chem Lett, 2013)
